Laboratory results reported in article PMC11299136 (ACS Applied Materials & Interfaces, 2024).

Legend:
[1] = Temperature-dependent circular dichroism; type: physicochemical
Method in brief: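 Proteins were either diluted in PBS or dispersed in PFOc with 1 mM dispersant. The aqueous samples were heated between 40 and 90 °C, with a CD spectrum taken at each temperature. The PFOc dispersions were heat-treated at 40, 55, 70 and 85 °C for 15 min each, then mixed with PBS to elute the protein before CD. Each condition was run in triplicate, and representative spectra were reported.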

[2] = test system: HepG2 cells; assay: Cellular toxicity, MTT assay; type: cell-based, human; conditions: 2–128 μL fluorous solvent added to culture medium, 48 h
Method in brief: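 HepG2 cells seeded at 2000 cells/well and allowed to adhere overnight. Dispersant at 10 nM–1 mM in culture medium, or 2–128 μL fluorous solvent added to the medium, for 48 h. Serum-free medium served as the negative control and 20% DMSO in serum-free medium as the positive control. Then 0.5 mg/mL MTT in serum-free medium for 2 h, formazan dissolved in DMSO, A540 read. Viability was normalized between the two controls.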

[3] = test system: bacteria; assay: Control bacterial viability; type: cell-based; conditions: component alone: PFOc mixed with bacterial media, or PD-7 added to PBS
[4] = dispersed in PFOc using PD-7, heated up to 85 °C

Molecule | change in secondary structure on heating (CD) [1, 4] | toxicity toward human liver cells [2] | MIC / bacterial viability [3] | change in secondary structure on heating (CD) ([1]; saline (PBS) control formulation, 40–85 °C)
bovine serum albumin [BSA] | minimal changes in secondary structure | – | – | –
rabbit serum immunoglobulin [IgG] | minimal changes in secondary structure | – | – | –
β-galactosidase | minimal changes in secondary structure | – | – | –
FC(F)(F)C(F)(F)C(F)(F)C(F)(F)C(F)(F)C(F)(F)C(F)(F)C(F)(F)F [PFOc, perfluorooctane] | – | biocompatible | no MIC could be calculated | –
bovine trypsin (protein, UniProt P00760 24-246, looked up) Serine protease 1: IVGGYTCGANTVPYQVSLNSGYHFCGGSLINSQWVVSAAHCYKSGIQVRLGEDNINVVEGNEQFISASKSIVHPSYNSNTLNNDIMLIKLKSAASLNSRVASISLPTSCASAGTQCLISGWGNTKSSGTSYPDVLKCLKAPILSDSSCKSAYPGQITSNMFCAGYLEGGKDSCQGDSGGPVVCSGKLQGIVSWGSGCAQKNKPGVYTKVCNYVSWIKQTIASN | minimal changes in secondary structure | – | – | minimal change in structure
